Bioassay records as filed in PubChem.
Most compounds without a hit are left out; they make up all but 1.9% or so of the library.
Rpn11 block: Rpn11 (human) deubiquitinase inhibition. human 26S proteasome, Ub4-pepOG fluorescence polarization; 20S core pre-blocked with epoxomicin. inhibition, % at 20 µM. actives 0.59% (n = 360,000). AID 588493;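 active = inhibition at 20 µM, scaled to each plate's controls, above about 33%, limit read from the data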
Target sequence (O00487 whole entry, looked up): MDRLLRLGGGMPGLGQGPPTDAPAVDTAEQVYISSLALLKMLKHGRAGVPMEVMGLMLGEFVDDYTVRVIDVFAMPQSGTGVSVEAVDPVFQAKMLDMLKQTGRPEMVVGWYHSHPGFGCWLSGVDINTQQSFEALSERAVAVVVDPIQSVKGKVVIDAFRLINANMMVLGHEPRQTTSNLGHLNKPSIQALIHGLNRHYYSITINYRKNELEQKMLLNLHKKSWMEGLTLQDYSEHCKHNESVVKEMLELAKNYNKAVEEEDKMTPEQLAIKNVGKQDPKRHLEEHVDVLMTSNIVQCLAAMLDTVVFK
NadD block: blocks S. aureus nicotinate mononucleotide adenylyltransferase; purified NadD enzyme, colorimetric absorbance read-out; inhibition, % at 20 µM; actives 0.78% (n = 360,000); in the data active = inhibition above about 26%
ABHD5 PLIN5 PPI: inhibitors of human ABHD5-perilipin-5 interaction. actives 0.78% (n = 360,000). inhibition, % at 4 µM. Q00G26+Q8WTS1. Split G. princeps luciferase complementation, luminescence, 4 h;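 active = inhibition above the mean inhibition across every tested compound plus 3 SD, cut at about 22% in these data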;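 note: 0% = DMSO only wells and the 100% control is not disclosed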
Rin1-Abl PPI inh: human Rin1-Abl interaction inhibition | TR-FRET Rin1/Abl binding, biochemical | inhibition, % at 7.35 µM | actives 0.4% (n = 360,000); in the data active = inhibition above about 5%, passing the limit was not always enough
XiGFP reactiv: activators of X-chromosome reactivation in mouse fibroblasts; activation, % at 7.58 µM; actives 0.055% (n = 360,000); XiGFP mouse fibroblasts, % GFP-positive cells imaging, 3 d; cells co-treated with 5-aza-dC sensitizer; scaled so ellipticine positive control = 100%; AID 743238;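 active = mean normalized replicate activation at least 10% and every replicate at or above 10%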;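 note: 0% = median of on-plate neutral control wells and 100% = ellipticine 6 µM median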
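Assay system: SV40-immortalized XiGFP fibroblast cells, line 68-5-11; buffer or medium: DMEM plus 5-aza-dC sensitizer; compound: one concentration, pinned; timing: compounds 3 days, fix/stain 15 min at room temperature; benchmarks: positive control ellipticine, 6 µM final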
NadD conf: NadD (S. aureus) inhibition, single concentration confirmation; shares compounds with NadD block; purified S. aureus NadD, colorimetric enzyme assay; inhibition, % at 20 µM; actives 13% (n = 2,000); AID 624309; in the data active = inhibition mostly above about 42%, no sharp cut-off; inactive = mostly below about 42%
An asterisk follows results filed as active; x = not tested or not shown.

SMILES	Rpn11 block	NadD block	ABHD5 PLIN5 PPI	Rin1-Abl PPI inh	XiGFP reactiv	NadD conf
CC[C@H](C)/C=C(C)/C=C/C(=O)Cc1cc(O)c(C)c(O)c1C=O	38.7	33.2*	-7.7	1.8	x	13.6
COc1ccc(NC(=O)CSc2nc3c(cc2C#N)CN(C)CC3)cc1	6.6	30.4*	7.4	0.3	x	-7.8
CC1(C)OC(=O)C=C[C@]2(C)[C@H]3CC[C@@]4(C)[C@H](c5ccoc5)OC(=O)[C@H]5O[C@]54[C@]3(C)C(=O)C[C@@H]12	-4.9	2.6	4.3	-0.8	0.1	x
CC(C)NC(=O)N(C)C[C@@H]1Oc2ncc(-c3cccc(C#N)c3)cc2C(=O)N([C@@H](C)CO)C[C@@H]1C	x	x	x	x	0.3	x
O=C1/C(=C/c2ccncc2)Cc2ccccc21	-1.4	-1.5	17.3	0.0	0.0	x
COCC(=O)N1[C@@H]2CN(C(=O)NC(C)C)c3ccccc3[C@@H]2[C@@H]1CO	x	x	x	x	0.4	x
O=C(NC(=S)Nn1cnc2c(cnn2-c2ccccc2)c1=O)c1ccc(Oc2ccccc2)cc1	-5.4	42.0*	1.8	1.8	0.0	5.1
Oc1ccc(C[C@@H](CN2CCCC2CN2C(=S)NC[C@@H]2Cc2ccccc2)N2C[C@H](Cc3ccccc3)N(CC3CCCCCC3)C2=S)cc1 (stereo partly specified)	x	45.5*	3.6	x	0.0	-4.3
C[C@@H]1CN([C@H](C)CO)C(=O)c2cc(NC(=O)Cc3ccccc3)ccc2O[C@@H](C)CCCCO[C@@H]1CN(C)Cc1ccc2c(c1)OCO2	x	x	x	x	0.3	x
COC(=O)C1=C(C)N(Cc2ccco2)C(=O)/C1=C\c1ccc(N(C)C)cc1	x	-2.5	-3.5	-0.8	0.2	x
COc1ccc2c3c(n(C)c2c1)[C@@H](CO)N(Cc1ccccc1)CC31CN(S(C)(=O)=O)C1	x	x	x	x	0.5	x
Cc1ccc(Cl)cc1N1CCN(S(=O)(=O)c2ccc3c(c2)CC(=O)N3C)CC1	3.1	28.5*	-6.1	0.6	0.0	10.2
COc1cc(CNC2CCCC2)c(Br)cc1OC1CCCC1	-2.9	-5.8	8.2	4.3	0.0	x
Nc1nc(SCc2ccccc2Cl)nc2nc3c(cc12)CCCC3	21.5	4.1	-4.3	0.5	x	x
O=c1[nH]c2cc3c(cc2cc1CN(Cc1ccccc1)Cc1nnnn1Cc1ccco1)OCCO3	x	33.1*	33.6*	-1.5	x	15.0
COc1cccc(-c2nnc(NC(=O)c3ccc4ncsc4c3)o2)c1	-23.4	31.1*	-9.2	-1.8	0.0	8.0
Nc1nonc1-n1nnc(C(=O)N/N=C/c2ccc(OCc3ccccc3)cc2)c1CNc1ccccc1	-2.0	39.2*	2.5	1.2	0.2	0.6
Cc1ccc(Nc2nc(Nc3ccc(C)cc3)nc(SC3=NCCS3)n2)cc1	-1.3	30.5*	-24.8	0.4	x	51.2*
Cc1noc(C)c1S(=O)(=O)Nc1cccc2c1O[C@H](CN(C)S(C)(=O)=O)[C@H](C)CN([C@H](C)CO)C2=O	x	x	x	x	0.0	x
COc1ccc2c3c([nH]c2c1)[C@@H](CO)N(C(=O)Nc1ccc(F)cc1)CC31CCN(C(=O)c2ccccn2)CC1	x	x	x	x	0.4	x
Cc1nn(-c2ccccc2)c(C)c1/C=N/NC(=O)CSc1nc2ccccc2c(=O)n1-c1ccc(Br)cc1	-0.9	30.1*	11.7	-2.1	x	3.4
Cc1ccc(C)n1NC(=O)c1ccc(Cl)cc1Cl	4.0	33.7*	6.5	3.4	x	26.6
CCCOc1cc(N)ccc1C(=O)OCCN(CC)CC	0.4	1.1	-7.5	-0.8	-0.1	x
Cc1noc(C)c1NC(=O)Nc1ccc2c(c1)CC(=O)N([C@H](C)CO)C[C@H](C)[C@@H](CN(C)S(=O)(=O)c1c(C)noc1C)O2	x	x	x	x	-0.1	x
Cc1cc(C)cc(NC(=O)c2cccc(NC3=NC4CS(=O)(=O)CC4S3)c2)c1 (stereo unspecified)	3.9	-0.5	0.1	0.4	0.0	x
SMILES	Rpn11 block	NadD block	ABHD5 PLIN5 PPI	Rin1-Abl PPI inh	XiGFP reactiv	NadD conf
CC[C@@H]1Cc2[nH][nH]c(=O)c2[C@H](c2ccc(Cl)cc2)O1	x	6.4	-2.8	x	0.0	x
CCCNC(=O)N1C[C@@H]2[C@H](c3ccccc31)[C@@H](CO)N2C(=O)NCCC	x	x	x	x	-0.1	x
O=C1C2C(c3cccc(/C=C/c4ccccc4)c3)CC=CC2C(c2ccc3ccccc3c2)N1Cc1ccccc1 (stereo unspecified)	5.8	31.8*	-6.2	3.0	0.0	7.6
COc1ccc(Cc2c(C3CCCCC3)nc3c(Cl)cc(C(F)(F)F)cn23)c(C)c1	x	31.4*	17.8	x	-0.1	13.3
O=C(CNC(=O)C12CC3CC(CC(C3)C1)C2)N/N=C\c1ccco1	-14.0	-2.2	-3.3	-2.2	0.0	x
O=C(c1cccnc1)N1C[C@@H]2[C@H](c3ccccc31)[C@H](CO)N2C(=O)C1CCOCC1	x	x	x	x	-0.1	x
NC(=S)N/N=C/c1ccc(-c2ccc([N+](=O)[O-])cc2)o1	26.2	32.5*	-18.8	-3.6	1.1	10.3
Oc1ccc(C[C@@H](CN2CCCC2CN2C(=S)NC[C@@H]2Cc2ccccc2)N2C[C@H](Cc3ccccc3)N(CC3CCCCC3)C2=S)cc1 (stereo partly specified)	x	43.9*	9.1	x	0.5	12.6
C#CCN(C[C@@H]1[C@@H](OC(=O)Nc2cccs2)[C@@H](OC(=O)Nc2cccs2)Cn2c(=O)n(CCCCCC)c(=O)n21)S(=O)(=O)c1ccc(C)cc1	12.5	29.6*	3.3	-2.3	0.2	15.6
Cc1cc(C(=O)Nc2cccc3c2O[C@@H](CN(C)Cc2ccccc2)[C@H](C)CN([C@@H](C)CO)C3=O)n(C)n1	x	x	x	x	-1.2	x
Cc1ccc(C)c(N2CCN(S(=O)(=O)c3ccc4[nH]c(=O)c(=O)[nH]c4c3)CC2)c1	-2.1	32.1*	-3.7	-1.1	x	53.5*
O=C(C[C@H]1C[C@@H]2c3cc(NC(=O)Nc4ccccc4)ccc3O[C@@H]2[C@H](CO)O1)NCC(F)(F)F	x	x	x	x	-0.1	x
O=[N+]([O-])c1ccc(-c2nn(-c3ccccc3)cc2/C=N/n2c(-c3cccs3)n[nH]c2=S)cc1	-10.0	43.1*	11.1	1.5	0.1	2.9
O=C(Nc1ccc(N2CCCC2)cc1)c1cc(Br)ccc1Cl	9.4	41.3*	11.3	-0.6	0.0	54.9*
CNC[C@H]1Oc2ccc(NS(C)(=O)=O)cc2C(=O)N(C)C[C@H]1C	x	x	x	x	0.5	x
